Test results taken from article PMC6397583 (Proceedings of the National Academy of Sciences of the …, 2019).

System: E. coli MC1000
Test: Transmission electron microscopy of peptide-treated bacteria
Type: cell-based, Escherichia coli
Settings: 6 × 10^8 cfu E. coli MC1000, 200 µg/mL peptide, 2 h
Summary of the method: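 Bacteria (6 × 10^8 cfu) were exposed to each test peptide (α-defensin or its fragments) at 200 µg/mL for 2 h. They were then fixed and cut into 30-nm sections. Cell envelope and membrane phenotypes were examined by transmission electron microscopy.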

LYRLCCR [HD-5_26–32]
phenotype of peptide-treated bacteria (TEM): small vesicular structures inside the bacteria

CATRESLSGVCEISGRLY [HD-5_10–27]
phenotype of peptide-treated bacteria (TEM): only minor damage in some bacteria while the majority remained unaffected
